The source made the active and inactive calls. No cut-off for these calls is given here.
Assays:
3T3-L1 [1] = test: Increase in AMPKbeta Ser108 phosphorylation in mouse 3T3L1 cells at 1 to 50 uM after 9 days by Western blot method; format: cell-based
Method in brief: (§1)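 Mouse 3T3-L1 cells taken through the differentiation protocol, with compound or DMSO vehicle given from day 0 and renewed at day 3. Cells lysed on ice for 0.5 h in RIPA with PMSF, Na3VO4, NaF and protease inhibitors, then centrifuged at 12,000g. Lysates run on 12% SDS-PAGE and transferred to PVDF. Blots probed overnight at 4 °C and detected with HRP secondary. Bands quantified by optical density against GAPDH. Three independent experiments.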

[2] = Reduction in C/EBPalpha mRNA expression in mouse 3T3L1 cells at 25 uM by RT-PCR method; format: functional, cell-based; details: 3T3-L1, TDE = time-dependent effect
3T3-L1 [3] = test: Inhibition of adipogenesis in mouse 3T3L1 cells assessed as reduction in triglyceride content at 25 uM treated on day 0 to 3 by oil Red-O staining based microscopy; format: functional, cell-based
Method in brief: (§2)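 After 3T3-L1 differentiation (IBMX/dexamethasone/insulin induction, insulin, then basal medium), cells were PBS-washed and fixed in 4% formalin for 60 min. Stained with filtered Oil Red O for 30 min at room temperature and imaged at 40× objective. Dye eluted with isopropanol and read at 510 nm. Three independent experiments.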

[4] = Reduction in AMPKbeta protein expression in mouse 3T3L1 cells at 1 to 50 uM after 9 days by Western blot method; format: functional, cell-based; details: 3T3-L1; method in brief: as §1
3T3-L1 [5] = test: Inhibition of adipogenesis in mouse 3T3L1 cells assessed as reduction in triglyceride content at 25 uM treated on day 6 to 9 by oil Red-O staining based microscopy; format: functional, cell-based; method in brief: as §2
3T3-L1 [6] = test: Inhibition of adipogenesis in mouse 3T3L1 cells assessed as reduction in cell size at 1 to 50 uM by oil Red-O staining based microscopy; format: functional; method in brief: as §2
[7] = Reduction in PPARgamma mRNA expression in mouse 3T3L1 cells at 1 to 50 uM after 72 hrs by RT-PCR method; format: functional, cell-based; details: 3T3-L1
Method in brief: (§3)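 3T3-L1 preadipocytes grown in DMEM with 10% FBS at 37 °C under 5% CO2. Differentiation starts 2 days post-confluence (day 0) with IBMX, 100 ng/mL dexamethasone and insulin for 3 d, then insulin in 10% FBS/DMEM for 3 d, then basic medium for 3 d. Compound is added on day 0 and renewed at day 3. Vehicle control receives the same volume of DMSO.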

[8] = Reduction in SREBP-1c protein expression in mouse 3T3L1 cells at 1 to 50 uM by Western blot method; format: functional, cell-based; details: 3T3-L1; method in brief: as §3
3T3-L1 [9] = test: Inhibition of adipogenesis in mouse 3T3L1 cells assessed as reduction in triglyceride content at 25 uM treated on day 3 to 6 by oil Red-O staining based microscopy; format: functional, cell-based; method in brief: as §2
3T3-L1 [10] = test: Induction of cell cycle arrest in mouse 3T3L1 cells assessed as accumulation at G0/G1 phase at 25 uM after 24 hrs by flow cytometry (reference value: 42%); format: functional
3T3-L1 [11] = test: Reduction in AMPKalpha1 mRNA expression in mouse 3T3L1 cells at 25 uM after 24 hrs by RT-PCR method; format: functional, cell-based
3T3-L1 [12] = test: Inhibition of adipogenesis in mouse 3T3L1 cells assessed as reduction in triglyceride content at 1 to 50 uM by colorimetric assay; format: functional, cell-based
3T3-L1 [13] = test: Inhibition of adipogenesis in mouse 3T3L1 cells assessed as reduction in triglyceride content at 25 uM treated on day 0 to 6 by oil Red-O staining based microscopy; format: functional, cell-based; method in brief: as §2
3T3-L1 [14] = test: Increase in AMPKalpha Thr172 phosphorylation in mouse 3T3L1 cells at 1 to 50 uM after 9 days by Western blot method; format: cell-based; method in brief: as §1
3T3-L1 [15] = test: Inhibition of adipogenesis in mouse 3T3L1 cells assessed as reduction in triglyceride content at 25 uM by colorimetric assay; format: functional, cell-based
3T3-L1 [16] = test: Inhibition of adipogenesis in mouse 3T3L1 cells assessed as reduction in cell finger ring diameter size at 1 to 50 uM by oil Red-O staining based microscopy; format: functional; method in brief: as §2
3T3-L1 [17] = test: Inhibition of adipogenesis in mouse 3T3L1 cells assessed as reduction in triglyceride content at 25 uM treated on day 3 to 6 by colorimetric assay; format: functional; details: 3T3-L1, 72 h
[18] = Reduction in C/EBPbeta mRNA expression in mouse 3T3L1 cells at 25 uM by RT-PCR method; format: functional, cell-based; details: 3T3-L1, TDE = time-dependent effect; method in brief: as §3
[19] = Reduction in C/EBPalpha mRNA expression in mouse 3T3L1 cells at 1 to 50 uM after 72 hrs by RT-PCR method; format: functional, cell-based; details: 3T3-L1
HepG2 = test: Inhibition of oleic acid-induced adipogenesis in human HepG2 cells assessed as reduction in triglyceride content by colorimetric assay; format: functional, cell-based
Method in brief: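 HepG2 cells loaded with 0.5 mM oleic acid sodium, with or without compound. Lysed in 0.2% Triton X-100 in water and sonicated. TG measured colorimetrically and normalised to cellular protein. Blank: no oleate. Three independent experiments.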

[20] = Reduction in PPARgamma protein expression in mouse 3T3L1 cells at 1 to 50 uM by Western blot method; format: functional, cell-based; details: 3T3-L1; method in brief: as §3
[21] = Reduction in FAS protein expression in mouse 3T3L1 cells at 25 uM after 9 days by Western blot method; details: 3T3-L1
3T3-L1 [22] = test: Activation of AMPK in mouse 3T3L1 cells assessed as increase in ACC Ser79 phosphorylation at 1 to 50 uM after 9 days by Western blot method; format: cell-based; method in brief: as §1
[23] = Reduction in SREBP-1c mRNA expression in mouse 3T3L1 cells at 1 to 50 uM after 72 hrs by RT-PCR method; format: functional, cell-based; details: 3T3-L1; method in brief: as §3
[24] = Reduction in AMPKalpha protein expression in mouse 3T3L1 cells at 1 to 50 uM after 9 days by Western blot method; format: functional, cell-based; details: 3T3-L1; method in brief: as §1
[25] = Cytotoxicity against mouse 3T3L1 cells assessed effect on cell morphology at 1 to 50 uM incubated for 1 to 9 days by microscopy; format: cell-based; details: 3t3-l1, 50 µM

For `O=Cc1c(-c2nc3ccccc3c(=O)[nH]2)[nH]c2ccccc12`, the Activity (3T3-L1 [1]) was “Dose-dependent effect”, the Activity [2] was “tde” and the inhibition (3T3-L1 [3]) was “Active”. The Activity [4] was “Active”, the inhibition (3T3-L1 [5]) was “Active” and the inhibition (3T3-L1 [6]) was “Active”. The Activity [7] was “Active”, the Activity [8] was “Active” and the inhibition (3T3-L1 [9]) was “Active”. The Activity (3T3-L1 [10]) was 40%, the Activity (3T3-L1 [11]) was “Active” and the inhibition (3T3-L1 [12]) was “Dose-dependent effect”. The inhibition (3T3-L1 [13]) was “Active”, the Activity (3T3-L1 [14]) was “Dose-dependent effect” and the Activity (3T3-L1 [15]) was “Active”. The inhibition (3T3-L1 [16]) was “Active”, the inhibition at 25 µM (3T3-L1 [17]) was 30% and the Activity [18] was “tde”. The Activity [19] was “Active”, the inhibition (HepG2) was “Dose-dependent effect” and the Activity [20] was “Active”. For the same compound, the Activity [21] was “Active”, the Activity (3T3-L1 [22]) was “Active” and the Activity [23] was “Active”. The Activity [24] was “Active” and the Activity [25] was “Non-toxic”.
